Laboratory results reported in ChEMBL document CHEMBL4152356, “Amphipathic sulfonamidobenzamides mimicking small antimicrobial marine natural products; investigation of antibacterial and anti-biofilm activity against antibiotic resistant clinical isolates” (Bioorg Med Chem, 2018).
Calls of active or inactive are those of the source.

Key:
Staphylococcus aureus = assay: Antibacterial activity against Staphylococcus aureus ATCC 9144 after 48 hrs by microdilution method; type: functional; conditions: ATCC 9144, 48 h
In short: (§1)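 Broth microdilution (CLSI M07-A9, modified) in Mueller-Hinton broth; inoculum about 2.5-3 × 10^4 cells/ml mixed 1:1 with serial compound dilutions. Stock solutions in up to 100% DMSO, final DMSO ≤1%. Incubated 35 °C for 48 h.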

Escherichia coli [1] = assay: Antibacterial activity against Verona integron-encoded metallo-beta-lactamase 29-producing Escherichia coli 50,639,799 clinical isolate after 24 hrs by microdilution method; type: functional; conditions: Escherichia coli, 50,639,799, 24 h
In short: (§2)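 Clinical isolate screen by broth microdilution with about 1-1.2 × 10^6 cells/ml and 24 h incubation. MIC is the lowest concentration with no growth. For isolate collections, MIC90 is the MIC inhibiting ≥90% of isolates. Multidrug resistance was defined as resistance to at least […] antimicrobial class.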

Acinetobacter baumannii [2] = assay: Antibacterial activity against oxacillinase 23-producing Acinetobacter baumannii K47-42 clinical isolate after 24 hrs by microdilution method; type: functional; conditions: K47-42, 24 h
In short: (§3)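 Broth microdilution in Mueller-Hinton broth (modified CLSI M07-A9), clinical isolates at about 1-1.2 × 10^6 cells/ml. Inoculum mixed 1:1 with serial compound dilutions; stocks made in up to 100% DMSO, final DMSO ≤1%. Incubated 24 h.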

Enterococcus faecium = assay: Antibacterial activity against vancomycin resistant Enterococcus faecium 50,673,722 clinical isolate after 24 hrs by microdilution method; type: functional; conditions: Enterococcus faecium, 50,673,722, 24 h; in short: as §3
Pseudomonas aeruginosa [3] = assay: Antibacterial activity against Pseudomonas aeruginosa PAO1 DSM 19880 ATCC 15692 after 48 hrs by microdilution method; type: functional; conditions: PAO1 DSM 19880 ATCC 15692, 48 h; in short: as §1
Pseudomonas aeruginosa [4] = assay: Antibacterial activity against Verona integron-encoded metallo-beta-lactamase-producing Pseudomonas aeruginosa 50,692,520 clinical isolate after 24 hrs by microdilution method; type: functional; conditions: Pseudomonas aeruginosa, 50,692,520, 24 h; in short: as §2
Acinetobacter baumannii [5] = assay: Antibacterial activity against colistin-resistant oxacillinase 23-producing Acinetobacter baumannii K63-58 clinical isolate after 24 hrs by microdilution method; type: functional; conditions: K63-58, 24 h; in short: as §3
MRC5 = assay: Cytotoxicity against human MRC5 cells after 72 hrs by MTS assay; type: cell-based; conditions: MRC5, 72 h
In short: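 MRC-5 lung fibroblasts in DMEM with 10% FBS, 37 °C, 5% CO2; seeded at 4000 cells/well, adhered 24 h, medium replaced. Two-fold dilutions up to 100 µg/ml for 72 h, then MTS for 1 h and absorbance at 485 nm. Controls were 1% DMSO (negative) and 0.5% Triton X-100 (positive). EC50 is the concentration giving 50% inhibition of survival.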

Erythrocyte = assay: Hemolytic activity against human RBC measured after 1 hr; type: cell-based
In short: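 Washed human RBCs from a healthy donor (heparinized) at 10% in PBS pH 7.4, mixed 9:1 with serial compound dilutions, 37 °C for 1 h. Baseline set by 0.5% DMSO in 50% PBS, 100% lysis by 0.05% Triton X-100. EC50 is the concentration giving 50% lysis.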

Klebsiella pneumoniae [6] = assay: Antibacterial activity against oxacillinase 245-producing Klebsiella pneumoniae 50,625,602 clinical isolate after 24 hrs by microdilution method; type: functional; conditions: Klebsiella pneumoniae, 50,625,602, 24 h; in short: as §2
Klebsiella pneumoniae [7] = assay: Antibacterial activity against Klebsiella pneumoniae clinical isolates after 24 hrs by microdilution method; type: functional; in short: as §2
Bacillus subtilis [8] = assay: Antibacterial activity against Bacillus subtilis 168 ATCC 23857 after 48 hrs by microdilution method; type: functional; conditions: subsp. subtilis str. 168 ATCC 23857, 48 h; in short: as §1
Escherichia coli [9] = assay: Antibacterial activity against imipenem 26-type carbapenemase-producing Escherichia coli 50,857,972 clinical isolate after 24 hrs by microdilution method; type: functional; conditions: Escherichia coli, 50,857,972, 24 h; in short: as §2
Escherichia coli [10] = assay: Antibacterial activity against Escherichia coli ATCC 25922 after 48 hrs by microdilution method; type: functional; conditions: ATCC 25922, 48 h; in short: as §1
Pseudomonas aeruginosa [11] = assay: Antibacterial activity against Verona integron-encoded metallo-beta-lactamase 2-producing Pseudomonas aeruginosa K347 clinical isolate after 24 hrs by microdilution method; type: functional; conditions: K347, 24 h; in short: as §2
Bacillus subtilis [12] = assay: Induction of membrane disruption in Bacillus subtilis 168 expressing luciferase at 4 ug/ml […] by luminescence assay; type: functional, organism-based; conditions: subsp. subtilis str. 168

| SMILES | MIC (Staphylococcus aureus) [µg/mL] | MIC (Escherichia coli [1]) [µg/mL] | MIC (Acinetobacter baumannii [2]) [µg/mL] | MIC (Enterococcus faecium) [µg/mL] | MIC (Pseudomonas aeruginosa [3]) [µg/mL] | MIC (Pseudomonas aeruginosa [4]) [µg/mL] | MIC (Acinetobacter baumannii [5]) [µg/mL] | EC50 (MRC5) [µg/mL] | EC50 (Erythrocyte) [µg/mL] | MIC (Klebsiella pneumoniae [6]) [µg/mL] | MIC (Klebsiella pneumoniae [7]) [µg/mL] | MIC (Bacillus subtilis [8]) [µg/mL] | MIC (Escherichia coli [9]) [µg/mL] | MIC (Escherichia coli [10]) [µg/mL] | MIC (Pseudomonas aeruginosa [11]) [µg/mL] | Activity (Bacillus subtilis [12]) |
| --- | --- | --- | --- | --- | --- | --- | --- | --- | --- | --- | --- | --- | --- | --- | --- | --- |
| CC(C)(C)c1cc(C(C)(C)C)cc(S(=O)(=O)Nc2cc3ccccc3cc2C(=O)NCCNC(=N)N)c1.Cl | 4 | ≥ 32 | 32 | 8 | 32 | ≥ 64 | 32 | 55 | 25 | ≥ 32 | 16 to 32 | 4 | > 32 | 8 | > 64 | – |
| CN(c1ccc(C(=O)NCCCNC(=N)N)cc1)S(=O)(=O)c1cc(C(C)(C)C)cc(C(C)(C)C)c1.Cl | 4 | 32 | 32 | 16 | 16 | 32 | ≥ 32 | 36 | 55 | ≥ 32 | 32 | 4 | 32 | 16 | > 32 | Active |
